Activity calls are given as the source filed them. The calls are words filed in the database; no cut-off is given here.
Key:
[1] = target: T1, MexXY/OprM (Pseudomonas aeruginosa (strain ATCC 15692 / DSM 22644 / CIP 104116 / JCM14847 / LMG 12228 / 1C / PRS 101 / PAO1)) (UniProt Q51487+Q9ZNG9+Q9ZNG8); assay: Inhibition of MexXY/OPRM in Pseudomonas aeruginosa C54 assessed as bacterial growth up to 320 ug/ml incubated for 24 to 48 hrs by broth microdilution method; assay type: protein-complex assay
Method in brief: (§1)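 Broth microdilution following CLSI guidelines, with P. aeruginosa ATCC 27853 as reference strain. Berberine was tested at 2-fold concentrations from 10 to 320 µg/ml, dissolved in 50% DMSO/50% methanol, with the top concentration set to keep final DMSO close to 1%. Plates were incubated at 37°C and read for visible growth at 24 and 48 h.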

[2] = target: T1, MexXY/OprM (Pseudomonas aeruginosa (strain ATCC 15692 / DSM 22644 / CIP 104116 / JCM14847 / LMG 12228 / 1C / PRS 101 / PAO1)); assay: Inhibition of MexXY/OPRM in Pseudomonas aeruginosa PA14 assessed as reduction in bacterial resistance to tobramycin by measuring tobramycin MIC at 80 ug/ml incubated for 24 to 48 hrs by broth microdilution method (reference value: 0.125 ug/ml); assay type: protein-complex assay
Method in brief: (§2)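 Broth microdilution per CLSI, with P. aeruginosa ATCC 27853 as reference strain, in 2-fold dilution series. Plates were incubated at 37°C and read for visible growth at 24 and 48 h. Berberine stock was in 50% DMSO/50% methanol, with final DMSO kept near 1%. Berberine was tested at 10–320 µg/ml, alone or at a fixed level with serial tobramycin.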

[3] = target: T1, MexXY/OprM (Pseudomonas aeruginosa (strain ATCC 15692 / DSM 22644 / CIP 104116 / JCM14847 / LMG 12228 / 1C / PRS 101 / PAO1)); assay: Inhibition of MexXY/OPRM in Pseudomonas aeruginosa C83 assessed as reduction in bacterial resistance to tobramycin by measuring fold reduction in tobramycin MIC at 80 ug/ml incubated for 24 to 48 hrs by broth microdilution method; assay type: protein-complex assay
[4] = target: T1, MexXY/OprM (Pseudomonas aeruginosa (strain ATCC 15692 / DSM 22644 / CIP 104116 / JCM14847 / LMG 12228 / 1C / PRS 101 / PAO1)); assay: Inhibition of MexXY/OPRM in Pseudomonas aeruginosa C84 assessed as reduction in bacterial resistance to tobramycin by measuring fold reduction in tobramycin MIC at 80 ug/ml incubated for 24 to 48 hrs by broth microdilution method; assay type: protein-complex assay
Method in brief: (§3)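 Tobramycin MIC by CLSI broth microdilution at 37°C, read at 24 and 48 h, with and without a fixed berberine concentration selected from checkerboard assays. Berberine stock was in 50% DMSO/50% methanol, final DMSO about 1%. A 2-fold decrease in tobramycin MIC was scored as synergy.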

[5] = target: T1, MexXY/OprM (Pseudomonas aeruginosa (strain ATCC 15692 / DSM 22644 / CIP 104116 / JCM14847 / LMG 12228 / 1C / PRS 101 / PAO1)); assay: Inhibition of MexXY/OPRM in Pseudomonas aeruginosa C30 assessed as bacterial growth up to 320 ug/ml incubated for 24 to 48 hrs by broth microdilution method; assay type: protein-complex assay; method in brief: as §1
[6] = target: T1, MexXY/OprM (Pseudomonas aeruginosa (strain ATCC 15692 / DSM 22644 / CIP 104116 / JCM14847 / LMG 12228 / 1C / PRS 101 / PAO1)); assay: Inhibition of MexXY/OPRM in Pseudomonas aeruginosa K767 assessed as bacterial growth up to 320 ug/ml incubated for 24 to 48 hrs by broth microdilution method; assay type: protein-complex assay; method in brief: as §2
[7] = target: T1, MexXY/OprM (Pseudomonas aeruginosa (strain ATCC 15692 / DSM 22644 / CIP 104116 / JCM14847 / LMG 12228 / 1C / PRS 101 / PAO1)); assay: Inhibition of MexXY/OPRM in Pseudomonas aeruginosa C6 assessed as reduction in bacterial resistance to tobramycin by measuring tobramycin MIC at 80 ug/ml incubated for 24 to 48 hrs by broth microdilution method (reference value: 2 ug/ml); assay type: protein-complex assay
[8] = target: T1, MexXY/OprM (Pseudomonas aeruginosa (strain ATCC 15692 / DSM 22644 / CIP 104116 / JCM14847 / LMG 12228 / 1C / PRS 101 / PAO1)); assay: Inhibition of MexXY/OPRM in Pseudomonas aeruginosa C93 assessed as reduction in bacterial resistance to tobramycin by measuring fold reduction in tobramycin MIC at 80 ug/ml incubated for 24 to 48 hrs by broth microdilution method; assay type: protein-complex assay; method in brief: as §3
[9] = target: T1, MexXY/OprM (Pseudomonas aeruginosa (strain ATCC 15692 / DSM 22644 / CIP 104116 / JCM14847 / LMG 12228 / 1C / PRS 101 / PAO1)); assay: Inhibition of MexXY/OPRM in Pseudomonas aeruginosa C51 assessed as reduction in bacterial resistance to tobramycin by measuring tobramycin MIC at 80 ug/ml incubated for 24 to 48 hrs by broth microdilution method (reference value: 0.125 ug/ml); assay type: protein-complex assay
[10] = target: T1, MexXY/OprM (Pseudomonas aeruginosa (strain ATCC 15692 / DSM 22644 / CIP 104116 / JCM14847 / LMG 12228 / 1C / PRS 101 / PAO1)); assay: Inhibition of MexXY/OPRM in Pseudomonas aeruginosa C95 assessed as reduction in bacterial resistance to tobramycin by measuring increase in tobramycin-mediated bactericidal activity at 80 ug/ml in presence of 1XMIC to 2XMIC tobramycin measured after 2 hrs by Time-kill curve analysis; assay type: protein-complex assay
[11] = target: T1, MexXY/OprM (Pseudomonas aeruginosa (strain ATCC 15692 / DSM 22644 / CIP 104116 / JCM14847 / LMG 12228 / 1C / PRS 101 / PAO1)); assay: Inhibition of MexXY/OPRM in Pseudomonas aeruginosa AR61 assessed as reduction in bacterial resistance to tobramycin by measuring tobramycin MIC at 80 ug/ml incubated for 24 to 48 hrs by broth microdilution method (reference value: 0.125 ug/ml); assay type: protein-complex assay
[12] = target: T1, MexXY/OprM (Pseudomonas aeruginosa (strain ATCC 15692 / DSM 22644 / CIP 104116 / JCM14847 / LMG 12228 / 1C / PRS 101 / PAO1)); assay: Inhibition of MexXY/OPRM in Pseudomonas aeruginosa C70 assessed as reduction in bacterial resistance to tobramycin by measuring fold reduction in tobramycin MIC at 80 ug/ml incubated for 24 to 48 hrs by broth microdilution method; assay type: protein-complex assay
[13] = target: T1, MexXY/OprM (Pseudomonas aeruginosa (strain ATCC 15692 / DSM 22644 / CIP 104116 / JCM14847 / LMG 12228 / 1C / PRS 101 / PAO1)); assay: Inhibition of MexXY/OPRM in Pseudomonas aeruginosa C6 assessed as reduction in bacterial resistance to tobramycin by measuring fold reduction in tobramycin MIC at 80 ug/ml incubated for 24 to 48 hrs by broth microdilution method; assay type: protein-complex assay
[14] = target: T1, MexXY/OprM (Pseudomonas aeruginosa (strain ATCC 15692 / DSM 22644 / CIP 104116 / JCM14847 / LMG 12228 / 1C / PRS 101 / PAO1)); assay: Inhibition of MexXY/OPRM in Pseudomonas aeruginosa C86 assessed as reduction in bacterial resistance to tobramycin by measuring fold reduction in tobramycin MIC at 80 ug/ml incubated for 24 to 48 hrs by broth microdilution method; assay type: protein-complex assay; method in brief: as §3
[15] = target: T1, MexXY/OprM (Pseudomonas aeruginosa (strain ATCC 15692 / DSM 22644 / CIP 104116 / JCM14847 / LMG 12228 / 1C / PRS 101 / PAO1)); assay: Inhibition of MexXY/OPRM in Pseudomonas aeruginosa C76 assessed as bacterial growth up to 320 ug/ml incubated for 24 to 48 hrs by broth microdilution method; assay type: protein-complex assay; method in brief: as §1
[16] = target: T1, MexXY/OprM (Pseudomonas aeruginosa (strain ATCC 15692 / DSM 22644 / CIP 104116 / JCM14847 / LMG 12228 / 1C / PRS 101 / PAO1)); assay: Inhibition of MexXY/OPRM in Pseudomonas aeruginosa C9 assessed as reduction in bacterial resistance to tobramycin by measuring tobramycin MIC at 80 ug/ml incubated for 24 to 48 hrs by broth microdilution method (reference value: 2 ug/ml); assay type: protein-complex assay; method in brief: as §2
[17] = target: T1, MexXY/OprM (Pseudomonas aeruginosa (strain ATCC 15692 / DSM 22644 / CIP 104116 / JCM14847 / LMG 12228 / 1C / PRS 101 / PAO1)); assay: Inhibition of MexXY/OPRM in Pseudomonas aeruginosa C67 assessed as bacterial growth up to 320 ug/ml incubated for 24 to 48 hrs by broth microdilution method; assay type: protein-complex assay; method in brief: as §1
[18] = target: T1, MexXY/OprM (Pseudomonas aeruginosa (strain ATCC 15692 / DSM 22644 / CIP 104116 / JCM14847 / LMG 12228 / 1C / PRS 101 / PAO1)); assay: Inhibition of MexXY/OPRM in Pseudomonas aeruginosa PA14 assessed as bacterial growth up to 320 ug/ml incubated for 24 to 48 hrs by broth microdilution method; assay type: protein-complex assay; method in brief: as §2
[19] = target: T1, MexXY/OprM (Pseudomonas aeruginosa (strain ATCC 15692 / DSM 22644 / CIP 104116 / JCM14847 / LMG 12228 / 1C / PRS 101 / PAO1)); assay: Inhibition of MexXY/OPRM in Pseudomonas aeruginosa AR48 assessed as reduction in bacterial resistance to tobramycin by measuring tobramycin MIC at 80 ug/ml incubated for 24 to 48 hrs by broth microdilution method (reference value: 32 ug/ml); assay type: protein-complex assay
[20] = target: T1, MexXY/OprM (Pseudomonas aeruginosa (strain ATCC 15692 / DSM 22644 / CIP 104116 / JCM14847 / LMG 12228 / 1C / PRS 101 / PAO1)); assay: Inhibition of MexXY/OPRM in Pseudomonas aeruginosa C83 assessed as bacterial growth up to 320 ug/ml incubated for 24 to 48 hrs by broth microdilution method; assay type: protein-complex assay; method in brief: as §1
Erythrocyte = assay: Hemolytic activity in human RBC at 10 to 320 ug/ml incubated for 1 hr by spectrophotometry; assay type: ADME, cell-based
Method in brief: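 Fresh heparinized human blood diluted in PBS pH 7.4, washed 3x, resuspended to ~20 vol%. Erythrocyte suspension mixed 1:1 with 1:2 serial berberine dilutions in PBS. PBS served as negative control, 0.2 vol% Triton X-100 as positive control.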

[21] = target: T1, MexXY/OprM (Pseudomonas aeruginosa (strain ATCC 15692 / DSM 22644 / CIP 104116 / JCM14847 / LMG 12228 / 1C / PRS 101 / PAO1)); assay: Inhibition of MexXY/OPRM in Pseudomonas aeruginosa C61 assessed as bacterial growth up to 320 ug/ml incubated for 24 to 48 hrs by broth microdilution method; assay type: protein-complex assay; method in brief: as §1
[22] = target: T1, MexXY/OprM (Pseudomonas aeruginosa (strain ATCC 15692 / DSM 22644 / CIP 104116 / JCM14847 / LMG 12228 / 1C / PRS 101 / PAO1)); assay: Inhibition of MexXY/OPRM in Pseudomonas aeruginosa C93 assessed as reduction in bacterial resistance to tobramycin by measuring tobramycin MIC at 80 ug/ml incubated for 24 to 48 hrs by broth microdilution method (reference value: >128 ug/ml); assay type: protein-complex assay; method in brief: as §2

Q: Which inhibition [1] does the source give for `COc1ccc2cc3[n+](cc2c1OC)CCc1cc2c(cc1-3)OCO2` [BERBERINE] here?
A: The inhibition was “inactive”.

Q: And the MIC [2]?
A: Its MIC is 0.125 µg/mL.

Q: What about the fold change (FC) [3] of the same compound?
A: Its fold change (FC) is over 2.

Q: And the fold change (FC) [4]?
A: The fold change (FC) was over 2.

Q: What about the inhibition [5] of the same compound?
A: The inhibition was “inactive”.

Q: And the inhibition [6]?
A: Its inhibition is “inactive”.

Q: What about the MIC [7] of the same compound?
A: The MIC was 0.5 µg/mL.

Q: What about the fold change (FC) [8] of the same compound?
A: The fold change (FC) was over 2.

Q: And the MIC [9]?
A: Its MIC is under 0.125 µg/mL.

Q: What about the inhibition [10] of the same compound?
A: Its inhibition is “Active”.

Q: And the MIC [11]?
A: Its MIC is 0.125 µg/mL.

Q: And the fold change (FC) [12]?
A: The fold change (FC) was over 2.

Q: What about the fold change (FC) [13] of the same compound?
A: The fold change (FC) was over 2.

Q: And the fold change (FC) [14]?
A: Its fold change (FC) is over 2.

Q: And the inhibition [15]?
A: The inhibition was “inactive”.

Q: What about the MIC [16] of the same compound?
A: Its MIC is 1 µg/mL.

Q: And the inhibition [17]?
A: Its inhibition is “inactive”.

Q: And the inhibition [18]?
A: The inhibition was “inactive”.

Q: What about the MIC [19] of the same compound?
A: Its MIC is 8 µg/mL.

Q: What about the inhibition [20] of the same compound?
A: Its inhibition is “inactive”.

Q: What about the Activity (Erythrocyte) of the same compound?
A: Its Activity is “Non-Toxic”.

Q: And the inhibition [21]?
A: Its inhibition is “inactive”.

Q: And the MIC [22]?
A: Its MIC is 64 µg/mL.

Source: ChEMBL document CHEMBL4334451, “Natural Alkaloid Berberine Activity against Pseudomonas aeruginosa MexXY-Mediated Aminoglycoside Resistance: In Silico and in Vitro Studies” (J Nat Prod, 2019)
